The species named for this assay is Homo sapiens. Description: In vitro inhibitory concentration against Chymotrypsin-like activity of the purified human placenta 20S Proteasome. Type of assay: functional. The method in brief:
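Purified human placenta 20S proteasome; chymotrypsin-like activity measured by cleavage of the fluorogenic substrate Suc-Leu-Val-Tyr-AMC (AMC release). Trypsin-like (Boc-Leu-Arg-Arg-AMC) and post-glutamyl-peptide hydrolytic-like (Z-Leu-Leu-Glu-AMC) substrates were used for the parallel selectivity assays.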

Take `COc1ccc(CN[C@@H](C(=O)N[C@H](C(=O)NCc2ccc(OC)cc2O)C(C)C)[C@H](O)[C@H](Cc2ccccc2)NC(=O)[C@@H](NC(=O)CCc2cccc(N)c2)C(C)(C)C)cc1`: the IC50 was 600 nM. For `COc1ccc(CN[C@@H](C(=O)N[C@H](C(=O)NCc2ccc(OC)cc2O)C(C)C)[C@H](O)[C@H](Cc2ccccc2)NC(=O)[C@@H](NC(=O)OCc2cc(C)cc(C)c2)C(C)(C)C)cc1`, half-maximal inhibition (IC50) was put at 1100 nM. Turning to `COc1ccc(CN[C@@H](C(=O)N[C@H](C(=O)NCc2ccc(OC)cc2O)C(C)C)[C@H](O)[C@H](Cc2ccccc2)NC(=O)[C@@H](NC(=O)OCc2cccc(N)c2)C(C)(C)C)cc1`, the IC50 is 600 nM. Regarding `COc1ccc(CN[C@@H](C(=O)N[C@H](C(=O)NCc2ccc(OC)cc2O)C(C)C)[C@H](O)[C@H](Cc2ccccc2)NC(=O)[C@@H](NC(=O)OCc2cccc3ccccc23)C(C)(C)C)cc1`, the 50% inhibitory concentration (IC50) is 2000 nM. In the case of `COc1ccc(CN[C@@H](C(=O)N[C@H](C(=O)NCc2ccc(OC)cc2OC)C(C)C)[C@H](O)[C@H](Cc2ccccc2)NC(=O)[C@@H](NC(=O)OCc2ccccc2)C(C)C)cc1` it was > 20000 nM.

Molecule `COc1ccc(CN[C@@H](C(=O)N[C@H](C(=O)NCc2ccc(OC)cc2O)C(C)C)[C@H](O)[C@H](Cc2ccccc2)NC(=O)[C@@H](NC(=O)OC(C)(C)C)C(C)(C)C)cc1` showed a half-maximal inhibitory concentration (IC50) of 27000 nM. In turn, `COc1ccc(CN[C@@H](C(=O)N[C@H](C(=O)NCc2ccc(OC)cc2O)C(C)C)[C@H](O)[C@H](Cc2ccccc2)NC(=O)[C@@H](NC(=O)OCc2ccccc2)C(C)(C)C)cc1` returned an IC50 of 900 nM. For the molecule `COc1ccc(CN[C@@H](C(=O)N[C@H](C(=O)NCc2ccc(OC)cc2O)C(C)C)[C@H](O)[C@H](Cc2ccccc2)NC(=O)[C@@H](NC(=O)OCc2ccccc2)C(C)C)cc1`, the half-maximal inhibitory concentration (IC50) came out at 3300 nM. With `COc1ccc(CN[C@@H](C(=O)N[C@H](C(=O)NCc2ccc(OC)cc2O)C(C)C)[C@H](O)[C@H](Cc2ccccc2)NC(=O)[C@@H](N)C(C)(C)C)cc1`, inhibition was half-maximal at 70000 nM (IC50).

In turn, `COc1ccc(CN[C@@H](C(=O)N[C@H](C(=O)NCc2ccc(OC)cc2O)C(C)C)[C@H](O)[C@H](Cc2ccccc2)NC(=O)[C@@H](NC(=O)Cc2cccc3ccccc23)C(C)(C)C)cc1` had a 50% inhibitory concentration (IC50) of 100 nM. For the molecule `COc1ccc(CN[C@@H](C(=O)N[C@H](C(=O)NCc2ccc(OC)cc2O)C(C)C)[C@H](O)[C@H](Cc2ccccc2)NC(=O)[C@@H](NC(=O)OCc2cccc(C)c2)C(C)(C)C)cc1`, the midpoint of inhibition, the IC50, lay at 500 nM. On to `COc1ccc(CN[C@@H](C(=O)N[C@H](C(=O)NCc2ccccc2O)C(C)C)[C@H](O)[C@H](Cc2ccccc2)NC(=O)[C@@H](NC(=O)OCc2ccccc2)C(C)(C)C)cc1`, for which the half-maximal inhibitory concentration (IC50) came to 72000 nM.

A word on the IC50: it is the midpoint of a concentration-inhibition curve.

The values above are taken from ChEMBL document CHEMBL1134066, “A new structural class of selective and non-covalent inhibitors of the chymotrypsin-like activity of the 20S proteasome” (Bioorg Med Chem Lett, 2001).
